VIM-2 inhibitor: VIM-2 metallo-beta-lactamase inhibitors, primary screen, biochemical, epi-absorbance readout, Pseudomonas aeruginosa enzyme; purified VIM-2, nitrocefin hydrolysis, epi-absorbance fluorescence; inhibition, % at 5.6 µM; hit rate 0.89% among 290,000; AID 1527, 2009;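 active means inhibition above the mean of all tested compounds plus 3 SD, cutoff set per screening run, cut at about 7.5% in these data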;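 further: red hydrolysis product quenches plate fluorescence so inhibitors raise well fluorescence; 0% = enzyme with DMSO and 100% = DMSO without enzyme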
Fh CTSL1 inh: Fasciola hepatica cathepsin L1 inhibitors, primary screen, counter-screen for PFM18AAP inhibitor project, biochemical, QFRET, fluorogenic peptide substrate. inhibition, % at 5.96 µM. hit rate 0.49% among 300,000. recombinant F. hepatica cathepsin L1, Z-Leu-Arg-MCA fluorescence;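 active means inhibition above the mean of all tested compounds plus 3 SD, set per screening campaign, cut at about 17% in these data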;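 further: 0% = plate median of test compound wells and 100% = 1 µM Z-Phe-Ala-diazomethylketone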
T cell HTS: modulators of CD8 T cell-vesicle binding, primary screen, mouse 2C CD8+ T cells, flow cytometry; 2C CD8+ T cell-vesicle binding; stronger effect = lower value; hit rate 0.068% among 330,000; response (vesicle binding), % at 7 µM;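 active means response, share of CD8 T cells binding vesicles, and their 90th percentile fluorescence all below set limits, cut at about 80% in these data, passing the limit was not always enough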;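 further: values below 100% mean blocked vesicle binding to the CD8+ T cells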
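Incubation: binding step 1.5 h, 37 °C, antibody labelling 20 min, ice; system: murine 2C transgenic CD8+ T lymphocytes; technique: cytometric PE anti-B7-1 and Alexa647 anti-CD8 signals after 1% paraformaldehyde fixation; also added: QL9-charged Drosophila Ld/ICAM-1/B7-1 vesicles; control set: naked versus QL9-loaded vesicles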
SUMO HTRF inh: inhibitors of in vitro SUMOylation cascade, primary screen, biochemical, HTRF, uHTS | inhibition, % at 35 µM | AID 2006, 2009 | HTRF SUMOylation assay, SAE1/SAE2 + UBC9 | hit rate 0.36% among 290,000; in the data active means inhibition above about 50%, passing the limit was not always enough
Target sequence (P63279 whole entry, looked up): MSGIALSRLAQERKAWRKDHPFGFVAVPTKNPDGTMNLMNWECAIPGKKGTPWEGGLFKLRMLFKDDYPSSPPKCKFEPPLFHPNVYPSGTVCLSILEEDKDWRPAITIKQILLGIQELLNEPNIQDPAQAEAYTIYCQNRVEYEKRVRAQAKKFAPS
IMP-1 inhibitor: IMP-1 metallo-beta-lactamase inhibitors, primary screen, biochemical, epi-absorbance readout, Pseudomonas aeruginosa enzyme | metallo-beta-lactamase IMP-1 (Pseudomonas aeruginosa) | purified IMP-1, nitrocefin hydrolysis, epi-absorbance fluorescence | inhibition, % at 5.6 µM | hit rate 0.45% among 290,000 | AID 1556, 2009;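 active means inhibition above the mean plus 3 SD of all compounds in the same screening run, cut at about 4.5% in these data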;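 further: 0% = IMP-1 with DMSO and 100% = DMSO wells lacking enzyme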
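Material – recombinant IMP-1 enzyme, purified · Amount – IMP-1 0.2 nM before substrate addition · Medium – HEPES buffer pH 7.1 with ZnSO4 and Brij 35 · Timing – 25 °C, 15 min preincubation, 25 min reaction · Measured by – plate fluorescence quenching by hydrolysis product, ex 480/em 530 nm · Read-out – percent enzyme inhibition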
p-CIP stab down: p/CIP-EGFP fusion destabilizers, primary screen, fluorescence, F442A cells; 16 h; decrease of EGFP signal, % at 10 µM; hit rate 0.01% among 290,000;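 active means EGFP signal decrease of at least 30% at 10 µM or well 3 SD below plate mean, unless failing retest; inactive means the rest, including hits failing retest or dose response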
Starred values were filed as active, the others as inactive. Only some compounds are listed: those with a hit (about 1.9% of all), similar ones and a draw of the others.

How did O=C1CC2(CCN(C(=O)c3cccc(F)c3)CC2)Oc2ccccc21 do in these assays?
Fh CTSL1 inh: 1; T cell HTS: 328

Results for C=CCn1c(SCCN2CCCC2)nc2c([nH]c3ccccc32)c1=O ?
VIM-2 inhibitor: 10*; Fh CTSL1 inh: 1; T cell HTS: 140; SUMO HTRF inh: 18; IMP-1 inhibitor: 0; p-CIP stab down: -5

Results for CN1CCN(C(=O)C2=C[C@@H](c3ccc(Br)cc3)C[C@@H](OCc3ccc(CO)cc3)O2)CC1 ?
VIM-2 inhibitor: -2; Fh CTSL1 inh: 17*; T cell HTS: 443; SUMO HTRF inh: 5; IMP-1 inhibitor: -2; p-CIP stab down: -5

Results for O=C(O)c1cccc2c1C(=O)c1cccc3snc-2c13 ?
VIM-2 inhibitor: 8.3*; Fh CTSL1 inh: 1; T cell HTS: 337; SUMO HTRF inh: 1; IMP-1 inhibitor: -2; p-CIP stab down: -2

How did O=[n+]1c2c(n([O-])c3cc(Br)ccc31)CCCC2 do in these assays?
VIM-2 inhibitor: -2; Fh CTSL1 inh: 5; T cell HTS: 304; SUMO HTRF inh: 4; IMP-1 inhibitor: -1; p-CIP stab down: 0

How did CC1=C(C(=O)OC(C)C)C(c2cncc(-c3ccc(F)cc3)c2)C(C#N)=C(N)O1 (stereo not given) do in these assays?
VIM-2 inhibitor: -2; Fh CTSL1 inh: 19*; T cell HTS: 0; SUMO HTRF inh: 18; IMP-1 inhibitor: -4; p-CIP stab down: -4

Results for Cc1ccc(C2CC(c3cccs3)=NN2C(=O)CSc2nc(=O)n3cc(C)ccc3n2)cc1 (stereo not given) ?
Fh CTSL1 inh: 8; T cell HTS: 138

How did Cc1ccc(S(=O)(=O)N2CCOCC(=O)NCCOCCNC(=O)COCC2)cc1 do in these assays?
VIM-2 inhibitor: 0; SUMO HTRF inh: -16; IMP-1 inhibitor: -2; p-CIP stab down: -5

How did CC(=O)Nc1cccc(Oc2nc(-c3ccccn3)nc3ccccc23)c1 do in these assays?
VIM-2 inhibitor: -1; Fh CTSL1 inh: -4; T cell HTS: 174; SUMO HTRF inh: 0; IMP-1 inhibitor: -4; p-CIP stab down: 9

What do the screens show for `CCOC(=O)Cc1nnc(NC(=O)C(CC)Sc2nnc3c4ccccc4n(C)c3n2)s1` (stereo not given)?
VIM-2 inhibitor: 9.3*; Fh CTSL1 inh: 2; T cell HTS: 539; SUMO HTRF inh: 16; IMP-1 inhibitor: -1; p-CIP stab down: 8

Results for Cc1ccc(S(=O)(=O)/N=C2/NC(=O)/C(=C\c3cc(Br)cc(Br)c3O)S2)cc1 ?
VIM-2 inhibitor: 0; T cell HTS: 413; SUMO HTRF inh: 62*; IMP-1 inhibitor: 1; p-CIP stab down: -278

Results for Oc1c(C=Nc2cccnc2)sc2ccccc12 ?
VIM-2 inhibitor: 1; Fh CTSL1 inh: 0; T cell HTS: 474; SUMO HTRF inh: -6; IMP-1 inhibitor: -4; p-CIP stab down: 5

Results for COc1cc(C2CC(c3cccs3)=NN2C(=O)CCl)ccc1OC(F)F (stereo not given) ?
VIM-2 inhibitor: -1; Fh CTSL1 inh: 59*; T cell HTS: 202; SUMO HTRF inh: 7; IMP-1 inhibitor: -2; p-CIP stab down: -7

Results for NC(=O)c1ccc(N=C2C(=O)Nc3ccc([N+](=O)[O-])cc32)cc1 ?
VIM-2 inhibitor: -1; Fh CTSL1 inh: 109*; T cell HTS: 497; SUMO HTRF inh: 63; IMP-1 inhibitor: 1; p-CIP stab down: 6

What do the screens show for `NC(=S)N/N=C/c1c[nH]c2ccccc12`?
VIM-2 inhibitor: -3; Fh CTSL1 inh: 102*; T cell HTS: 295; SUMO HTRF inh: 18; IMP-1 inhibitor: -3; p-CIP stab down: 1

Bioassay records (PubChem BioAssay)
